The text below walks through data of ChEMBL document CHEMBL3600298, “Antiproliferative and apoptosis-inducing activities of novel naphthalimide-cyclam conjugates through dual topoisomerase (topo) I/II inhibition” (Bioorg Med Chem, 2015).

Assay [1] relates to HeLa. Nature of the assay: Induction of apoptosis in human HeLa cells assessed as early apoptotic cells level at 10 uM incubated for 24 hrs by annexin V-FITC and propidium iodide staining based flow cytometry (reference value: 0.72%). It counts as functional. In outline: (§1)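 HeLa cells seeded at 1 × 10^6 per well and exposed to compound at 10 μM for 24 h. Cells then treated with cold PBS and resuspended in binding buffer. Annexin V-FITC added, followed by 15 min at 4 °C in the dark. Apoptotic cells quantified by annexin V/PI double staining.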
(In flow cytometry, cells or beads pass a laser one at a time.)

Assay [2] relates to HeLa. Nature of the assay: Induction of apoptosis in human HeLa cells assessed as late apoptotic cells level at 10 uM incubated for 24 hrs by annexin V-FITC and propidium iodide staining based flow cytometry (reference value: 1.81%). It counts as functional. Put shortly:
as §1

In assay [3] the test system is HCT-116. Put plainly: Cytotoxicity against human HCT116 cells incubated for 24 hrs by sulforhodamine B assay. It counts as functional, cell-based. The note with it: HCT-116, 24 h. For orientation: The SRB assay estimates cell density from bound dye.
Assay [4] has as its system HeLa. Put plainly: Cytotoxicity against human HeLa cells incubated for 24 hrs by sulforhodamine B assay. It counts as functional, cell-based.
In assay [5] the test system is A549. Nature of the assay: Cytotoxicity against human A549 cells incubated for 24 hrs by sulforhodamine B assay. It is filed as functional, cell-based. The settings on record: A549, 24 h.
Assay [6] has as its system HeLa. Put plainly: Induction of apoptosis in human HeLa cells at 10 uM incubated for 24 hrs by annexin V-FITC and propidium iodide staining based flow cytometry. It is filed as functional. In outline: as §1
The species named for assay [7] is Bos taurus. Nature of the assay: Inhibition of calf thymus topoisomerase 1 assessed as reduction in relaxation of supercoiled pBR322 DNA at 100 uM incubated for 30 mins by ethidium bromide staining based electrophoresis method. In outline: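 Calf thymus topo I (0.1 unit) incubated with 0.5 μg supercoiled pBR322 DNA and compound for 30 min at 37 °C in topo I buffer with 0.01% BSA, 20 μL total. Reaction stopped with SDS/loading dye. Samples run on 0.8% agarose in TAE, 35 min at 120 V, then stained with ethidium bromide and imaged under UV.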

Assay [8] addresses DNA topoisomerase 2-alpha (Homo sapiens) (UniProt P11388). Nature of the assay: Inhibition of human topoisomerase 2 assessed as reduction in ATP-dependent kDNA decatenation at 100 uM incubated for 30 mins by ethidium bromide staining based electrophoresis method.
Assay [9] is filed under the species Bos taurus. Nature of the assay: Inhibition of calf thymus topoisomerase 1 assessed as reduction in relaxation of supercoiled pBR322 DNA at 200 uM incubated for 30 mins by ethidium bromide staining based electrophoresis method. In outline:
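Calf thymus topo I, 0.1 units, with 0.5 µg supercoiled pBR322 DNA and compound in topo I buffer with 0.01% BSA, 20 µL total. Incubated 30 min at 37 °C. Reaction stopped with 10% SDS plus loading dye. Run on 0.8% agarose gel in TAE, 35 min at 120 V. Gel stained with ethidium bromide and imaged under UV.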

Assay [10] relates to Calf thymus DNA. Put plainly: Binding affinity to calf thymus DNA assessed as induction of conformational changes at 20 uM by CD spectroscopy. It counts as nucleic-acid assay. The settings on record: Bos taurus. Put shortly:
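ct-DNA in 20 mM Tris–HCl pH 7.4, concentration set from molar absorption coefficient 6600 M−1 cm−1, A260/A280 above 1.8; 100 μM DNA with 20 μM compound for 2 h at 25 °C; CD spectra recorded 200–400 nm in 1 cm quartz cell.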

The structures appear in SMILES notation. Active and inactive are the calls of the source. The calls are words filed in the database; no cut-off is given here.

Sequence of DNA topoisomerase 2-alpha (Homo sapiens) (P11388 whole entry): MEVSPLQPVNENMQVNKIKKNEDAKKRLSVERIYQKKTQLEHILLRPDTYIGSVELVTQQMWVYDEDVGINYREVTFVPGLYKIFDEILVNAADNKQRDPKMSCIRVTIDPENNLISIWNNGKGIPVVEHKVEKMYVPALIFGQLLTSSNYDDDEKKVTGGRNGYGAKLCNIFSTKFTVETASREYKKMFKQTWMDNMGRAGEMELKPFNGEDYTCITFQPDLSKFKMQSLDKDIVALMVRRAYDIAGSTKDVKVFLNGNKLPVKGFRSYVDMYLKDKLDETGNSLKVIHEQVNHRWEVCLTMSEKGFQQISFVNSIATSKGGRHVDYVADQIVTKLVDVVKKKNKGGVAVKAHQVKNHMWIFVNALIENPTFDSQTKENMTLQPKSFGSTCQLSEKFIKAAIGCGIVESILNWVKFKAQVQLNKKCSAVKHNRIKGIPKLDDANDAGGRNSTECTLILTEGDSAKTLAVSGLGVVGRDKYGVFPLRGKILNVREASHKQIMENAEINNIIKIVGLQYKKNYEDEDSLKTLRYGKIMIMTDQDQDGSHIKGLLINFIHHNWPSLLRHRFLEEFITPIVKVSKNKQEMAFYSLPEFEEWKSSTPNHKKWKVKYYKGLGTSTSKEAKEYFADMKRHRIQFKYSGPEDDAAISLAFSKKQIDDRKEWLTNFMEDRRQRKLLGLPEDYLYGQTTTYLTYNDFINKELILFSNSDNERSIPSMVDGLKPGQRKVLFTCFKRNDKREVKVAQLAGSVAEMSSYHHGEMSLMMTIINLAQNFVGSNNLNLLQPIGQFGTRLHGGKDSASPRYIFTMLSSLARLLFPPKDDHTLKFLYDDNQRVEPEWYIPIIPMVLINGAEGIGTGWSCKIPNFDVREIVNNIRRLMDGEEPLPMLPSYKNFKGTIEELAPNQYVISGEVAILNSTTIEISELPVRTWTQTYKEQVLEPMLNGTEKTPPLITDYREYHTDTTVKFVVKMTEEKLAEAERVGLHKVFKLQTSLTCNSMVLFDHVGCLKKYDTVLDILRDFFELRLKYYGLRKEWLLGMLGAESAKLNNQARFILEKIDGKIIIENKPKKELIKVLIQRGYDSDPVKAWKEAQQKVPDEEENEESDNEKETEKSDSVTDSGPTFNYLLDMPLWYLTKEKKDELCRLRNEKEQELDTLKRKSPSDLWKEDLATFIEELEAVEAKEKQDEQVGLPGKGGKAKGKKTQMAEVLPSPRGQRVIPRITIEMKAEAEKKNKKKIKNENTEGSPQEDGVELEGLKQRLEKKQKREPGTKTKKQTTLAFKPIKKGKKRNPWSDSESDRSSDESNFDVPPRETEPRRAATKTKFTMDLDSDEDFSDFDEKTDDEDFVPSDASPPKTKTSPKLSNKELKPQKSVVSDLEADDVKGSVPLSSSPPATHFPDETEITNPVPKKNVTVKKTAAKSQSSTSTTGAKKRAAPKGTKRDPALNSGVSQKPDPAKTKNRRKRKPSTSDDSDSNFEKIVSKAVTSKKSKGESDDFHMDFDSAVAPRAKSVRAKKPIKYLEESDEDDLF

One may read the IC50 as the concentration that gives 50% inhibition. Low values mean higher potency, high ones lower potency. For the molecule `CCCCCCCCN1C(=O)c2cccc3c(NCCN4CCCNCCNCCCNCC4)ccc(c23)C1=O`, the Activity in assay [1] is recorded as 39.47%; in assay [2] it was 60.48%; in [6], above 90%. The values for the IC50 in [3], in assay [4] and in assay [5] were 16.7 µM, 10.1 µM and 15.8 µM, respectively. Besides, the inhibition result in [7] and in assay [8] was “Active” throughout.
`CCCCNc1ccc2c3c(cccc13)C(=O)N(CCCN1CCCNCCNCCCNCC1)C2=O`: the IC50 in assay [3], in [4] and in [5] was above 50 µM each time.
With `CC[C@@]1(O)C(=O)OCc2c1cc1n(c2=O)Cc2cc3ccccc3nc2-1`, in assay [9], the inhibition entry is “Active”.
As for `CCCCCCCCCCCCNc1ccc2c3c(cccc13)C(=O)N(CCCN1CCCNCCNCCCNCC1)C2=O`, the Activity in [1] is reported as 59.52%; in [2] it was 32.47%; in [6], above 90%. For the same molecule, the IC50 in assay [3] stood at 13 µM; in assay [4], 9.36 µM; in assay [5] it was 15.8 µM. Moreover, the inhibition entry in [7] and in [8] was “Active” in each case.
`COc1cccc2c1C(=O)c1c(O)c3c(c(O)c1C2=O)C[C@@](O)(C(=O)CO)C[C@@H]3O[C@H]1C[C@H](N)[C@H](O)[C@H](C)O1`: the inhibition result in assay [8] is “Active”.
Regarding `CNc1ccc2c3c(cccc13)C(=O)N(CCCN1CCCNCCNCCCNCC1)C2=O`, the IC50 in assay [3], in assay [4] and in assay [5] was above 50 µM each time.
Take `CN1C(=O)c2cccc3c(NCCN4CCCNCCNCCCNCC4)ccc(c23)C1=O`: the figures for the half-inhibitory concentration (IC50) in assay [3], in [4] and in [5] were 34.1 µM, 13.8 µM and 34.3 µM, respectively.
The like results for `C1CNCCNCCCNCCNC1` were, in that order, above 50 µM, above 50 µM and above 50 µM.
For `CCCCN1C(=O)c2cccc3c(NCCN4CCCNCCNCCCNCC4)ccc(c23)C1=O`, the IC50 in assay [3] is 29.2 µM; in assay [4], 19.2 µM; in [5], 38.9 µM.
With `CCCCCCCCCCCCN1C(=O)c2cccc3c(NCCN4CCCNCCNCCCNCC4)ccc(c23)C1=O`, the values for the Activity in [1], in [2] and in assay [6] were 86.4%, 13.54% and above 90%, respectively. Further, the IC50 in assay [3] is 18.2 µM; in [4], 11.8 µM; in [5], 18.4 µM. Moreover, the inhibition entry in assay [7] and in assay [8] was “Active” in each case.
In assay [4], `CN(C)CCN1C(=O)c2cccc3cc(N)cc(c23)C1=O` [AMONAFIDE] showed an IC50 of 9.52 µM. Further, the inhibition result in assay [7] and in [8] was “Active” throughout.
Take `CCCCCCCCNc1ccc2c3c(cccc13)C(=O)N(CCCN1CCCNCCNCCCNCC1)C2=O`: the Activity in assay [1] was 1.49%; in [2], 98.46%; in assay [6], above 90%. Further, the figures for the IC50 in [3], in assay [4] and in assay [5] were 8.07 µM, 8.4 µM and 11.6 µM, respectively. Also, in assay [10], the result was Active. Also, the inhibition result in [7] and in assay [8] was “Active” throughout.
